# Data taken from ChEMBL document CHEMBL3352012, “Synthesis and evaluation of novel podophyllotoxin derivatives as potential antitumor agents” (Eur J Med Chem, 2014).
# Activity calls are given as the source filed them. The rule behind the calls is not given here.
# Legend:
# [1] = (§1) Cytotoxicity against human K562/A02 cells after 48 hrs by MTT assay; type: functional, cell-based; conditions: K562/A02, 48 h
# Outline: (§2)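 Cells kept in RPMI-1640 with 10% FBS, 2 mmol/L glutamine, penicillin and streptomycin at 37 °C, 5% CO2. Seeded at 5 × 10³ cells/well and left 24 h to attach, then exposed to compounds or etoposide reference for 48 h. MTT (5 mg/mL) added for 4 h at 37 °C, supernatant removed, formazan dissolved in DMSO, absorbance read at 490 nm.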
# [2] = test system: HeLa; assay: Cytotoxicity against human HeLa cells after 48 hrs by MTT assay; type: functional, cell-based; outline: as §2
# [3] = test system: K562; assay: Resistance index, ratio of IC50 for human K562/A02 cells to IC50 for human K562 cells; type: functional
# [4] = test system: K562; assay: Cytotoxicity against human K562 cells after 48 hrs by MTT assay; type: functional, cell-based; conditions: for IC50: K562, 48 h; outline: as §2
# [5] = Reduction in MDR1 mRNA expression in human K562/A02 cells at 6 uM incubated for 48 hrs by RT-PCR method; type: functional, cell-based
# Outline: (§3)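 K562 and K562/A02 cells seeded 1 × 10⁵/well in 10% FCS/RPMI-1640; compound added 24 h later, then cultured another 48 h. Total RNA extracted with Trizol, checked at 260/280 nm, reverse transcribed; MDR-1 (157 bp) and β-actin (540 bp) amplified, products run on agarose gel, stained, MDR-1 normalised to β-actin against untreated control.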
# [6] = test system: K562/A02; assay: Induction of apoptosis in human K562/A02 cells assessed as necrotic cells level at 6 uM after 48 hrs by Annexin V-FITC and propidium iodide double staining based flow cytometry (reference value: 1.53%); type: functional
# [7] = test system: K562/A02; assay: Induction of apoptosis in human K562/A02 cells assessed as early apoptotic cells level at 6 uM after 48 hrs by Annexin V-FITC and propidium iodide double staining based flow cytometry (reference value: 6.23%); type: functional
# [8] = test system: K562/A02; assay: Induction of apoptosis in human K562/A02 cells assessed as viable cells level at 6 uM after 48 hrs by Annexin V-FITC and propidium iodide double staining based flow cytometry (reference value: 90.7%); type: functional
# [9] = test system: K562/A02; assay: Induction of apoptosis in human K562/A02 cells assessed as late apoptotic cells level at 6 uM after 48 hrs by Annexin V-FITC and propidium iodide double staining based flow cytometry (reference value: 1.58%); type: functional
# [10] = test system: K562/A02; assay: Induction of apoptosis in human K562/A02 cells assessed as necrotic cells level at 12 uM after 48 hrs by Annexin V-FITC and propidium iodide double staining based flow cytometry (reference value: 1.53%); type: functional
# [11] = test system: K562/A02; assay: Induction of apoptosis in human K562/A02 cells assessed as induction of large cells formation at 6 uM after 48 hrs by Hoechst-33342 staining based fluorescence microscopy; type: functional, cell-based
# Outline: (§4)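 K562/A02 cells treated 48 h at 3, 6 or 12 concentration levels alongside untreated control and 6 etoposide; nuclei stained with Hoechst 33342 and viewed by fluorescence microscopy at 400× for chromatin condensation, nuclear fragmentation and other apoptotic morphology.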
# [12] = test system: K562/A02; assay: Induction of apoptosis in human K562/A02 cells assessed as viable cells level at 12 uM after 48 hrs by Annexin V-FITC and propidium iodide double staining based flow cytometry (reference value: 90.7%); type: functional
# [13] = test system: K562/A02; assay: Induction of apoptosis in human K562/A02 cells assessed as early apoptotic cells level at 12 uM after 48 hrs by Annexin V-FITC and propidium iodide double staining based flow cytometry (reference value: 6.23%); type: functional
# [14] = test system: K562/A02; assay: Induction of apoptosis in human K562/A02 cells assessed as induction of chromatin condensation at 12 uM after 48 hrs by Hoechst-33342 staining based fluorescence microscopy; type: functional, cell-based; outline: as §4
# [15] = Reduction in MDR1 mRNA expression in human K562/A02 cells at 6 uM incubated for 48 hrs by RT-PCR method relative to untreated control; type: functional, cell-based; outline: as §3
# [16] = test system: K562/A02; assay: as §1; type: functional, cell-based; outline: as §2
# [17] = test system: K562/A02; assay: Induction of apoptosis in human K562/A02 cells assessed as induction of large cytoplasmic vacuoles at 6 uM after 48 hrs by Hoechst-33342 staining based fluorescence microscopy; type: functional, cell-based; outline: as §4
# [18] = test system: K562/A02; assay: Induction of apoptosis in human K562/A02 cells assessed as induction of nuclear fragmentation at 12 uM after 48 hrs by Hoechst-33342 staining based fluorescence microscopy; type: functional, cell-based; outline: as §4
# [19] = test system: K562/A02; assay: Induction of apoptosis in human K562/A02 cells assessed as late apoptotic cells level at 3 uM after 48 hrs by Annexin V-FITC and propidium iodide double staining based flow cytometry (reference value: 1.58%); type: functional
# [20] = test system: K562/A02; assay: Induction of apoptosis in human K562/A02 cells assessed as induction of multinucleation at 6 uM after 48 hrs by Hoechst-33342 staining based fluorescence microscopy; type: functional, cell-based; outline: as §4
# [21] = Reduction in MDR1 mRNA expression in human K562/A02 cells incubated for 48 hrs by RT-PCR method; type: functional, cell-based; outline: as §3
# [22] = test system: K562/A02; assay: Induction of apoptosis in human K562/A02 cells assessed as early apoptotic cells level at 3 uM after 48 hrs by Annexin V-FITC and propidium iodide double staining based flow cytometry (reference value: 6.23%); type: functional
# [23] = test system: K562/A02; assay: Induction of apoptosis in human K562/A02 cells assessed as induction of cell shrinkage and detachment at 12 uM after 48 hrs by Hoechst-33342 staining based fluorescence microscopy; type: functional; outline: as §4
# [24] = test system: K562/A02; assay: Induction of apoptosis in human K562/A02 cells assessed as viable cells level at 3 uM after 48 hrs by Annexin V-FITC and propidium iodide double staining based flow cytometry (reference value: 90.7%); type: functional
# [25] = test system: K562/A02; assay: Induction of apoptosis in human K562/A02 cells assessed as late apoptotic cells level at 12 uM after 48 hrs by Annexin V-FITC and propidium iodide double staining based flow cytometry (reference value: 1.58%); type: functional
# [26] = Reduction in MDR1 mRNA expression in human K562/A02 cells assessed as MDR1 mRNA levels at 12 uM incubated for 48 hrs by RT-PCR method (reference value: 100%); type: functional, cell-based; design: scale not given: the % may be the effect or the level left; outline: as §3
# [27] = test system: K562/A02; assay: Induction of apoptosis in human K562/A02 cells assessed as necrotic cells level at 3 uM after 48 hrs by Annexin V-FITC and propidium iodide double staining based flow cytometry (reference value: 1.53%); type: functional
# [28] = test system: K562/A02; assay: Induction of apoptosis in human K562/A02 cells at 12 uM after 48 hrs by Annexin V-FITC and propidium iodide double staining based flow cytometry (reference value: 7.9 +/- 1.34%); type: functional
# [29] = test system: K562/A02; assay: Induction of apoptosis in human K562/A02 cells assessed as induction of membrane blebbing at 12 uM after 48 hrs by Hoechst-33342 staining based fluorescence microscopy; type: functional, cell-based; outline: as §4
# [30] = test system: K562/A02; assay: Induction of apoptosis in human K562/A02 cells assessed as induction of abnormal mitotic figures at 6 uM after 48 hrs by Hoechst-33342 staining based fluorescence microscopy; type: functional, cell-based; outline: as §4
compound,measurement,setting,value
CCN1CCN(Cc2ccc(CN[C@@H]3c4cc5c(cc4[C@@H](c4cc(OC)c(O)c(OC)c4)[C@H]4C(=O)OC[C@@H]43)OCO5)o2)CC1,IC50,[1],123 µM
same,IC50,[2],0.67 µM
same,Ratio IC50,[3],16.54
same,IC50,[4],7.45 µM
COc1cc([C@@H]2c3cc4c(cc3[C@@H](NCc3ccc([N+](=O)[O-])o3)[C@H]3COC(=O)[C@H]23)OCO4)cc(OC)c1O,IC50,[1],59.2 µM
same,IC50,[2],6.64 µM
same,Ratio IC50,[3],6.41
same,IC50,[4],9.24 µM
CCN1CCN(Cc2ccc(CN[C@@H]3c4cc5c(cc4[C@@H](c4cc(OC)c(OC)c(OC)c4)[C@H]4C(=O)OC[C@@H]43)OCO5)o2)CC1,IC50,[1],> 1000 µM
same,IC50,[2],> 100 µM
same,Ratio IC50,[3],>100
same,IC50,[4],> 100 µM
COc1cc([C@@H]2c3cc4c(cc3[C@H](O)[C@H]3COC(=O)[C@H]23)OCO4)cc(OC)c1OC [PODOFILOX],IC50,[1],0.17 µM
same,Ratio IC50,[3],5.667
COc1cc([C@@H]2c3cc4c(cc3[C@@H](NCc3ccc(C)o3)[C@H]3COC(=O)[C@H]23)OCO4)cc(OC)c1O,IC50,[1],> 1000 µM
same,IC50,[2],60.5 µM
same,Ratio IC50,[3],34.23
same,IC50,[4],65.9 µM
COc1cc([C@@H]2c3cc4c(cc3[C@@H](NCc3ccc(CN(C)C)o3)[C@H]3COC(=O)[C@H]23)OCO4)cc(OC)c1OC,IC50,[1],35.3 µM
same,IC50,[2],14.2 µM
same,Ratio IC50,[3],5.11
same,IC50,[4],6.91 µM
COc1cc([C@@H]2c3cc4c(cc3[C@@H](O[C@@H]3O[C@@H]5CO[C@@H](C)O[C@H]5[C@H](O)[C@H]3O)[C@H]3COC(=O)[C@H]23)OCO4)cc(OC)c1O [ETOPOSIDE],MDR1 mRNA reduction (qualitative),[5],Active
same,Activity,[6],2.52%
same,Activity,[7],28.4%
same,IC50,[1],235 µM
same,Activity,[8],61.1%
same,Ratio IC50,[3],69.29
same,Activity,[9],7.98%
same,IC50,[4],3.39 µM
COc1cc([C@@H]2c3cc4c(cc3[C@@H](NCc3ccc([N+](=O)[O-])o3)[C@H]3COC(=O)[C@H]23)OCO4)cc(OC)c1OC,Activity,[10],1.09%
same,MDR1 mRNA reduction (qualitative),[5],Active
same,Activity,[11],Active
same,Activity,[6],13.5%
same,Activity,[12],34.5%
same,Activity,[13],56.3%
same,Activity,[7],28.2%
same,Activity,[14],Active
same,inhibition,[15],70%
same,IC50,[1],5.42 µM
same,growth inhibition (GI),[16],Dose-dependent effect
same,Activity,[17],Active
same,IC50,[2],7.55 µM
same,Activity,[8],46.4%
same,Ratio IC50,[3],0.905
same,Activity,[18],Active
same,Activity,[19],4.02%
same,Activity,[9],11.9%
same,Activity,[20],Active
same,inhibition,[21],Dose-dependent effect
same,growth inhibition (GI),[4],Dose-dependent effect
same,IC50,[4],5.99 µM
same,Activity,[22],14.8%
same,Activity,[23],Active
same,Activity,[24],77.3%
same,Activity,[25],8.05%
same,Activity,[26],31.2%
same,Activity,[27],3.9%
same,Activity,[28],65.35%
same,Activity,[29],Active
same,Activity,[30],Active
CCN(CC)Cc1ccc(CN[C@@H]2c3cc4c(cc3[C@@H](c3cc(OC)c(OC)c(OC)c3)[C@H]3C(=O)OC[C@@H]32)OCO4)o1,IC50,[1],> 1000 µM
same,IC50,[2],> 100 µM
same,Ratio IC50,[3],>100
same,IC50,[4],> 100 µM
